Measured values taken from ChEMBL document CHEMBL1833821, “Defining the structural parameters that confer anticonvulsant activity by the site-by-site modification of (R)-N'-benzyl 2-amino-3-methylbutanamide” (J Med Chem, 2011).
Active and inactive are the calls of the source.

Experiments:
Mus musculus [1] = species: Mus musculus; assay: Protective index, ratio of TD50 for albino CF1 mouse by rotarod test to ED50 for albino CF1 mouse by maximal electroshock seizures test; format: functional
In short: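 Mouse protective index calculated as rotorod TD50 divided by MES ED50, both from ip dosing of male CF-1 mice at the NINDS ASP.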

Rattus norvegicus [2] = assay: Anticonvulsant activity in po dosed albino Sprague-Dawley rat assessed as time of peak effect by maximal electroshock seizures test in presence of 150 miliamperes of electric current; format: functional
In short: (§1)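 Adult male albino Sprague-Dawley rats dosed orally under NINDS ASP; MES test. ED50 in mg/kg, with time of testing noted in hours in brackets.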

Rattus norvegicus [3] = assay: Behavioral toxicity in po dosed albino Sprague-Dawley rat assessed as time of peak effect; format: organism-based; settings: in vivo
In short: (§2)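 Adult male albino Sprague-Dawley rats given compound orally under NINDS ASP. Behavioral toxicity was scored by the positional sense test or the gait and stance test. TD50 in mg/kg, with time in hours bracketed.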

Mus musculus [4] = assay: Anticonvulsant activity in ip dosed albino CF1 mouse assessed as protection against subcutaneous metrazol-induced seizures; format: functional, organism-based
In short: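 Male albino CF-1 mice dosed ip under NINDS ASP; subcutaneous pentylenetetrazol (Metrazol) seizure threshold test.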

Mus musculus [5] = assay: Anticonvulsant activity in ip dosed albino CF1 mouse assessed as time of peak effect by maximal electroshock seizures test in presence of 50 miliamperes of electric current; format: functional
In short: (§3)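 Adult male albino CF-1 (Carworth Farms No. 1) mice dosed ip under NINDS ASP; MES test. Compounds with sufficient activity got a dose-response curve (4–6 doses, n = 8 per dose) at the time of peak effect (h, bracketed).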

[6] = Neurotoxicity in ip dosed albino CF1 mouse assessed as minimal motor coordination impairment by rotarod test; format: toxicity, organism-based; settings: in vivo
Rattus norvegicus [7] = assay: Anticonvulsant activity in po dosed albino Sprague-Dawley rat assessed as protection against maximal electroshock-induced seizures in presence of 150 miliamperes of electric current; format: functional; in short: as §1
[8] = Neurotoxicity in po dosed albino Sprague-Dawley rat; format: toxicity, organism-based; settings: in vivo; in short: as §2
Mus musculus [9] = assay: Neurotoxicity in ip dosed albino CF1 mouse assessed as time of peak effect by rotarod test; format: toxicity, organism-based; settings: in vivo
Mus musculus [10] = assay: Anticonvulsant activity in ip dosed albino CF1 mouse assessed as protection against maximal electroshock-induced seizures in presence of 50 miliamperes of electric current; format: functional; in short: as §3
Rattus norvegicus [11] = species: Rattus norvegicus; assay: Protective index, ratio of TD50 for albino Sprague-Dawley rat to ED50 for albino Sprague-Dawley rat by maximal electroshock seizures test; format: functional
In short: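 Rat protective index calculated as behavioral toxicity TD50 divided by MES ED50, both after oral dosing of male Sprague-Dawley rats at the NINDS ASP.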

Mus musculus [12] = assay: Anticonvulsant activity in ip dosed NMRI mouse assessed as protection against maximal electroshock-induced seizures after 30 mins in presence of 50 miliamperes of electric current; format: functional; settings: 0.5 h

SMILES	PI (Mus musculus [1])	Time (Rattus norvegicus [2])	Time (Rattus norvegicus [3])	Activity (Mus musculus [4])	Time (Mus musculus [5])	TD50 [6]	ED50 (Rattus norvegicus [7])	TD50 [8]	Time (Mus musculus [9])	ED50 (Mus musculus [10])	PI (Rattus norvegicus [11])	ED50 (Mus musculus [12])
CC(C)[C@@H](N)C(=O)NCCCc1ccccc1	2.7	0.25 h	0.25 h	inactive	0.25 h	43 mg/kg	< 30 mg/kg	> 30 mg/kg	0.25 h	16 mg/kg	–	–
CCCC(=O)NCc1ccccc1	–	–	–	–	–	100 mg/kg	–	> 30 mg/kg	0.5 h	–	–	–
CC(C)[C@@H](N)CNCc1ccccc1	–	0.25 h	0.25 h	inactive	0.5 h	100 mg/kg	> 30 mg/kg	> 30 mg/kg	0.5 h	30 mg/kg	–	–
CCCC(CCC)C(=O)[O-].[Na+] [VALPROATE SODIUM]	–	0.5 h	0.5 h	–	0.5 h	–	–	–	0.25 h	270 mg/kg	–	–
CC[C@@H](O)C(=O)NCc1ccccc1	–	0.25 h	0.25 h	inactive	0.5 h	100 mg/kg	> 30 mg/kg	> 30 mg/kg	0.5 h	100 mg/kg	–	–
COC[C@@H](NC(C)=O)C(=O)NCc1ccccc1 [LACOSAMIDE]	6	2 h	–	–	0.5 h	–	–	> 500 mg/kg	0.25 h	–	–	–
CC(C)[C@@H](N)C(=O)NCc1cccc(OC(F)(F)F)c1	4.2	1 h	1 h	inactive	0.25 h	30 mg/kg	10 mg/kg	43 mg/kg	0.25 h	7.1 mg/kg	4.3	–
CC(C)[C@@H](N)C(=O)NCCc1cccc(F)c1	3.4	0.5 h	–	–	0.25 h	67 mg/kg	38 mg/kg	> 500 mg/kg	0.25 h	20 mg/kg	–	–
CC(C)[C@@H](N)C(=O)NCc1ccccc1OC(F)(F)F	5.5	0.5 h	–	inactive	0.25 h	51 mg/kg	33 mg/kg	> 500 mg/kg	0.25 h	9.2 mg/kg	>15	–
CCC(C)C(=O)NCc1ccccc1 (racemic)	2.9	0.5 h	–	inactive	0.25 h	165 mg/kg	51 mg/kg	> 500 mg/kg	0.25 h	56 mg/kg	>9.8	–
CC(C)[C@@H](N)C(=O)NCCCCc1ccccc1	3.5	0.25 h	0.25 h	inactive	0.25 h	38 mg/kg	> 30 mg/kg	> 30 mg/kg	0.25 h	11 mg/kg	–	–
CC(=O)NC(C(=O)NCc1ccccc1)c1ccccc1 (racemic)	–	–	–	–	–	–	–	–	–	20 mg/kg	–	–
CN[C@@H](C(=O)NCc1ccccc1)C(C)C	–	–	–	–	–	–	–	–	–	–	–	25 mg/kg
CC(C)[C@@H](N)C(=S)NCc1ccccc1	–	0.5 h	0.25 h	inactive	0.5 h	30 mg/kg	< 30 mg/kg	> 30 mg/kg	0.5 h	30 mg/kg	–	–
CC(C)[C@H](C(=O)NCc1ccccc1)N(C)C	–	–	–	inactive	0.5 h	100 mg/kg	–	–	0.5 h	30 mg/kg	–	–
CCC1(c2ccccc2)C(=O)NC(=O)NC1=O [PHENOBARBITAL]	3	5 h	0.5 h	–	1 h	–	9.1 mg/kg	–	0.5 h	22 mg/kg	>100	–
O=C1NC(=O)C(c2ccccc2)(c2ccccc2)N1 [PHENYTOIN]	–	4 h	–	–	2 h	–	30 mg/kg	> 3000 mg/kg	0.25 h	–	–	–
CC(C)[C@@H](N)C(=O)NCC1CCCCC1	–	0.25 h	0.25 h	inactive	0.5 h	100 mg/kg	15 mg/kg	> 30 mg/kg	0.5 h	30 mg/kg	–	–
CC(C)[C@@H](N)C(=O)NCCc1ccc(F)cc1	–	–	–	–	–	30 mg/kg	–	–	–	10 mg/kg	–	–
CC(C)[C@@H](N)C(=O)Nc1ccccc1	–	–	–	inactive	0.5 h	> 30 mg/kg	–	–	0.5 h	30 mg/kg	–	–
CC(C)[C@@H](N)C(=O)NCCc1ccccc1	5	0.25 h	0.24 h	inactive	0.25 h	50 mg/kg	< 30 mg/kg	> 30 mg/kg	0.25 h	10 mg/kg	–	–
CC(C)[C@@H](N)C(=O)NCCc1ccccc1F	2.9	4 h	–	–	0.25 h	79 mg/kg	–	500 mg/kg	0.25 h	27 mg/kg	>25	–
CC(C)[C@@H](N)C(=O)OCc1ccccc1	–	0.25 h	0.25 h	inactive	0.5 h	> 300 mg/kg	> 30 mg/kg	> 30 mg/kg	0.5 h	> 300 mg/kg	–	–
CC(C)[C@@H](N)C(=O)CCc1ccccc1.Cl	–	–	–	inactive	–	100 mg/kg	–	–	–	30 mg/kg	–	–
CC[C@H](C)C(=O)NCc1ccccc1	–	0.25 h	0.25 h	–	0.5 h	300 mg/kg	> 30 mg/kg	> 30 mg/kg	0.5 h	100 mg/kg	–	–
